eIF4H inh: inhibitors of RNA binding by human eIF4H | eIF4H fluorescence polarization binding assay | inhibition, % at 35 µM | 290,000 tested, 0.94% active | AID 2012;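 further: calls also rest on retests at 20 µM and on dose response follow-up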
PABP FP inh: blocks human PABP binding to poly(A) RNA; P11940; fluorescence polarization; calls only at 35 µM; 290,000 tested, 1% active; AID 2014;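 further: calls also rest on retests at 20 µM and on dose response follow-up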
MLLE-PAM2 inh: inhibitors of microRNA-mediated deadenylation, human PABP1 MLLE binding; P11940; GST-MLLE / FITC-PAM2 fluorescence polarization; inhibition, % at 20 µM; 360,000 tested, 0.36% active; AID 588489; in the data active means inhibition above about 35%, passing the limit was not always enough;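 further: plate controls were DMSO wells with GST-MLLE for no effect and wells lacking GST-MLLE protein for full effect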
HCV core dimer: HCV core protein dimerization inhibition; TR-FRET GST/Flag-core106 dimerization, 1536-well; inhibition, % at 5 µM; 300,000 tested, 0.33% active; AID 1899;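 active means inhibition above the mean of all tested compounds plus 3 SD, set per screening campaign, cut at about 45% in these data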
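System: GST/Flag-tagged HCV core106 proteins. Incubation: compound-protein-antibody incubation 4 h at 22.5 °C. Technique: HTRF with 340 nm excitation, 617/671 nm emission. Medium: KF-containing HEPES buffer, pH 7.45, DTT, CHAPS, BSA. Read-out: inhibition (%) from 671 over 617 nm ratio. Also added: Eu(K)-anti-GST 90 ng/mL plus XL665-anti-Flag 1 µg/mL.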
SUMO HTRF inh: inhibitors of human SUMOylation (UBC9); 290,000 tested, 0.36% active; inhibition, % at 35 µM; AID 2006; HTRF SUMOylation assay, SAE1/SAE2 + UBC9, in vitro; in the data active means inhibition above about 50%, passing the limit was not always enough; inconclusive means no clear call, values can overlap the other calls
eIF4E 4G PPI: inhibitors of eIF4E and eIF4G interaction in translation initiation; P63073+Q04637; TR-FRET eIF4E-eIF4GI(517-606) binding, 2 h; inhibition, % at 21.7 µM; 220,000 tested, 0.37% active;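 active means inhibition above about 30%, limit read from the data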;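 further: 0% = full FRET control wells and 100% = background wells lacking eIF4GI fragment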
Target sequence (P63073 whole entry, looked up, the tested form may be a part): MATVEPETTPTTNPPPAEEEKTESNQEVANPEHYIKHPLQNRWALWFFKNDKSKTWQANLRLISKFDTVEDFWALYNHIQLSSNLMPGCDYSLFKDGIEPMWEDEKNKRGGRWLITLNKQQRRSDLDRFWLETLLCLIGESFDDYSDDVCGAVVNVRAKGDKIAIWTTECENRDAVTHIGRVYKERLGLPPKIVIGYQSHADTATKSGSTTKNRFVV
Target sequence (Q04637 whole entry, looked up, the tested form may be a part): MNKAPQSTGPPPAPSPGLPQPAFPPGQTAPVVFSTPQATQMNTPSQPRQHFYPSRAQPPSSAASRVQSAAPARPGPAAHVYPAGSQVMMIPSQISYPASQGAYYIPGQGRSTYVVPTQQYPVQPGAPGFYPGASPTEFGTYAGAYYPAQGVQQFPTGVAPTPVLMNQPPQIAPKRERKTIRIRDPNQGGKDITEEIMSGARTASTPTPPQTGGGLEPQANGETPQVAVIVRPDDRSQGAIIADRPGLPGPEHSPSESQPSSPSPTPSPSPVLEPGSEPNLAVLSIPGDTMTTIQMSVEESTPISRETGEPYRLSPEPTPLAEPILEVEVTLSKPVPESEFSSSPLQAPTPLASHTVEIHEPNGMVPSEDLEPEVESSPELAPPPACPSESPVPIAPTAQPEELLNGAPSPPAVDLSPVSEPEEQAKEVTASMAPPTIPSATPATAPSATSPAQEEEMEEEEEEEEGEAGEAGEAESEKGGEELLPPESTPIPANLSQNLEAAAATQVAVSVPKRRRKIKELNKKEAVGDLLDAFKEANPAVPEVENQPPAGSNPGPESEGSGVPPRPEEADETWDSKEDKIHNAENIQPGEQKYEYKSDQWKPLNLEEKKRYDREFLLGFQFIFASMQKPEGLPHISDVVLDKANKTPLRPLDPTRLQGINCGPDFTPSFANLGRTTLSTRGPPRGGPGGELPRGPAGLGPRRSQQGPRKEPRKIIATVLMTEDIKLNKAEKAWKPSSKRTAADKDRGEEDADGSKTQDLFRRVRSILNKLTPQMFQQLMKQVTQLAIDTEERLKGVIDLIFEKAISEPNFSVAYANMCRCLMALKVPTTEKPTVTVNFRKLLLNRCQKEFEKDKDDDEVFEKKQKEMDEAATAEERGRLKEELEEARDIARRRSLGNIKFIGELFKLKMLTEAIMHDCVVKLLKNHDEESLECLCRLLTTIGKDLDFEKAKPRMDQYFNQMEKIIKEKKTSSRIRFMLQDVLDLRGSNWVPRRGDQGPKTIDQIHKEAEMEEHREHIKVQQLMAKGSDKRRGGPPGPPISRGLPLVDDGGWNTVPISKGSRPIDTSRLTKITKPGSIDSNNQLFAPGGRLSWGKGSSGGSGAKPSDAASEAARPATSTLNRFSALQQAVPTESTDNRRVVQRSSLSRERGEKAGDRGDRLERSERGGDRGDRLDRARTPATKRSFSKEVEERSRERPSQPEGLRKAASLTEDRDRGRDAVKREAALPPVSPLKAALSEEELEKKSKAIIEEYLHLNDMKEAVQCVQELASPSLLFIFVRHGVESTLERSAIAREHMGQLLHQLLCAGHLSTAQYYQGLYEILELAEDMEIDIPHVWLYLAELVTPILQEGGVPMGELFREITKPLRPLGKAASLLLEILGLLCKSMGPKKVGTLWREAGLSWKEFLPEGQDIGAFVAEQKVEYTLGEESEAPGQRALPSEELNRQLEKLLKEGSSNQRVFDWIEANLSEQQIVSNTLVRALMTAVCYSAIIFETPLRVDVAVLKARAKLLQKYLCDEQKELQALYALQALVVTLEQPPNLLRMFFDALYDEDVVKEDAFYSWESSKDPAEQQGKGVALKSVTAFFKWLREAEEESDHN
An asterisk follows results filed as active; i = inactive; ? = inconclusive; nt = no result given; + = active, no number; [ ] = another dose, or the depositor's remark. Compounds with a hit are over-represented: about 1.8% of the library has one in this group of screens. Unless noted, how the calls were made is not given here.

SMILES | eIF4H inh | PABP FP inh | MLLE-PAM2 inh | HCV core dimer | SUMO HTRF inh | eIF4E 4G PPI
CC1CCC2(CC1)NC(=O)N(CC(=O)Nc1sc3c(c1C(N)=O)CCC3)C2=O (stereo not drawn) | 76* | + | -53 | 52* | 36 | 27
CC1CCN(C(=S)NC(=O)c2cccs2)CC1 | -14 | i | 1 | 6 | 23 | -3
COC(=O)C1=C(C)N(c2ccc(OC)cc2)C(=O)/C1=C\c1cccs1 | + | + | -9 | -9 | 9 | -4
Nc1cc2c(cc1[N+](=O)[O-])OCO2 | 84 | + | 2 | 41 | 6 | 16
COc1cc(NC(=O)c2ccc3c(=O)n(Cc4ccco4)c(=S)[nH]c3c2)cc(OC)c1OC | 64* | i | -50 | 17 | 21 | -5
Cn1nccc1NC(=O)Nc1cccc(Br)c1 | -6 | i | -2 | -4 | 65* | nt
COc1ccc(C(=O)OCC(=O)Nc2ccc(F)cc2F)cc1OC | -3 | i | 4 | -4 | -7 | -3
COc1ccc(C2C(C#N)=C3NC(=O)c4c(sc5c4CCCCC5)N3C3=C2C(=O)CC(C)(C)C3)cc1 (stereo not drawn) | 12 | i | -38 | 46* | 1 | -7
CC(C)c1ccc(NNC(=O)C2CCC2)cc1 | -8 | i | 6 | -4 | 23 | 4
Cc1c(C=Nc2ccc(S(=O)(=O)CCO)cc2)c(O)[nH]c(=O)c1C#N | nt | nt | 11 | 1 | nt | nt
CC[C@@]1(C(=O)OC)N[C@H](CN(C)C(=O)Nc2ccc(Cl)cc2)[C@@H]2C(=O)N(Cc3ccccc3)C(=O)[C@@H]21 | nt | nt | -6 | nt | nt | nt
C=C(C)Cn1c2ccc(NC(=O)NCc3ccccc3)cc2c(=O)n1C | nt | nt | 2 | nt | nt | nt
COc1cc(-c2cc(C(=O)Nc3ccccc3N3CCOCC3)c3ccccc3n2)cc(OC)c1OC | 6 | i | 5 | 5 | 19 | 3
COc1cc(C(=O)Nc2cc(C)ccc2C)ccc1OCc1c(C)noc1C | nt | nt | 0 | nt | nt | nt
Brc1csc(C=Nc2ccc3c(c2)OCCOCCOCCOCCO3)c1 | 32 | i | 7 | -4 | -9 | -2
O=C(CSc1ncnc2ccccc12)NCc1ccco1 | 12 | i | 44* | 4 | 12 | -3
NNC(=O)c1oc2nc(-c3ccccc3)cc(-c3ccccc3)c2c1N | -8 | i | 3 | 13 | 17 | nt
O=C(O)C1=CC(=C(c2ccc(O)c(C(=O)O)c2)c2ccc(O)c(C(=O)O)c2)C=CC1=O | nt | nt | nt | 77* | nt | nt
COc1cc(NC(=O)Cn2cnc(S(=O)(=O)N3CCC(C)CC3)c2)cc(OC)c1OC | 0 | i | 2 | 7 | 10 | nt
N#CC1=C2SCN(c3ccc(F)cc3)CN2C(=O)CC1c1cccc(F)c1 (stereo not drawn) | 43* | i | -37 | -15 | 29 | 3
Cc1cc(O)c(NC(=O)c2cccc([N+](=O)[O-])c2)cc1C | -5 | i | 6 | 0 | 7 | -3
CN(CCc1ccccc1)C(=O)c1ccc(NC(=O)Cc2ccc(NC(=O)C3CCCN(C(=O)CCc4ccccc4)C3)cc2)cc1 (stereo not drawn) | nt | nt | -6 | nt | nt | nt
CC(OC(=O)c1cccc(-n2cnnn2)c1)C(=O)Nc1ccc(F)c(F)c1F (stereo not drawn) | nt | nt | 5 | nt | nt | nt
O=C(CSc1nnc(SCc2cccc3ccccc23)s1)N/N=C/C=C/c1ccccc1[N+](=O)[O-] | -9 | i | -19 | 8 | 7 | 1
CCn1c(C)nc2cc(C(N)=O)ccc21 | 99* | + | -3 | -9 | 16 | -10
SMILES | eIF4H inh | PABP FP inh | MLLE-PAM2 inh | HCV core dimer | SUMO HTRF inh | eIF4E 4G PPI
CCN(CC)S(=O)(=O)c1cccc(C(=O)N/N=C/c2ccc(O)c(O)c2O)c1 | 72 | i | 22 | 3 | 50* | 17
CCc1cc(=O)oc2cc(C)cc(OCC(=O)NCc3cccnc3)c12 | 79* | i | 9 | 0 | 17 | nt
O=C1NC(=S)SC1=Cc1cccs1 | nt | nt | 6 | nt | nt | nt
CCCCCCCC(=O)Nc1ccc(C(=O)N/N=C/c2cccc([N+](=O)[O-])c2)cc1 | -18 | i | 4 | 24 | 50* | -17
CCOC(=O)c1ccc(N2C(=O)C3C(C2=O)C(C(=O)c2ccc(Cl)cc2)N2CCCC32)cc1 (stereo not drawn) | ? | ? | -14 | 74* | 33 | -17
CC(C)c1ccc(C2OCC(C)([N+](=O)[O-])CO2)cc1 (stereo not drawn) | nt | nt | 6 | nt | nt | nt
O=C(O)c1ccc(-n2cccc2/C=C2/NC(=O)N(c3cccc(Cl)c3)C2=O)cc1 | 92 | i | -1 | nt | 42 | 38*
COc1ccc(C(=O)N2CCN(c3ncccn3)CC2)cc1[N+](=O)[O-] | 2 | i | 3 | -2 | 4 | nt
c1coc(-c2nnc3sc(Cc4cccs4)nn23)c1 | 77* | + | -20 | 24 | 49 | 14
O=C(Cc1cccs1)Nc1ccc(S(=O)(=O)Nc2ncccn2)cc1 | 61* | + | -32 | 31 | 17 | 10
COc1ccc2oc(C(=O)NC(C)c3ccccn3)c(C)c2c1 (stereo not drawn) | nt | nt | -27 | nt | nt | nt
O=[N+]([O-])c1ccc(COc2cccc(CNc3ccc(F)cc3)c2)cc1 | -6 | i | -4 | 4 | -18 | 5
CCOC(=O)N1C=CC=C[C@@H]2[C@@H](N3C(=O)c4ccccc4C3=O)C(=O)N21 | 0 | + | 9 | -1 | 3 | 3
C/C(CCc1ccc2c(c1)OCO2)=N\NC(=O)c1ccccc1 | 11 | i | 1 | -1 | -10 | -2
CC(=O)c1ccc2cccc3c2c1N=CN3C | 72* | i | 17 | -14 | 77 | 7
Cc1ccc(-n2c(C)cc(=O)cc2C)cc1[N+](=O)[O-] | -2 | i | -2 | -11 | 0 | nt
CCCCCCn1c(CN2CCN(CCO)CC2)nc2c1c(=O)n(C)c(=O)n2C | 103 | + | -3 | -2 | -3 | 9
[O-][N+](=Cc1ccccc1)c1ccc(Cl)cc1 | nt | nt | 10 | nt | nt | nt
O=C(N/N=C/c1ccc2c(c1)OCO2)c1sc2cc(Cl)ccc2c1Cl | 5 | i | 10 | -2 | 0 | 30*
COCCN1CN(S(=O)(=O)c2ccccc2)c2nc3ccccc3nc21 | -14 | i | 37* | 4 | 13 | 11
O=C(O)/C(=C/c1ccco1)NC(=O)c1ccccc1 | 72* | + | 6 | -6 | 31 | 10
COc1cccc(N(CC(=O)NCCSc2ccccn2)S(=O)(=O)c2ccccc2)c1 | 8 | i | 5 | 8 | 12 | nt
Cc1ccc(-n2c(SCC(=O)O)nc3sc4c(c3c2=O)CC(C)(C)SC4)cc1 | nt | nt | 5 | nt | nt | nt
COc1cccc(CN2C(=O)C3CCCN3c3ccc(S(=O)(=O)N4CCOCC4)cc32)c1 (stereo not drawn) | -10 | i | nt | 44 | 27 | -44
CN(C)S(=O)(=O)c1cccc(NC(=S)N/N=C/c2ccc(O)c(O)c2O)c1 | 57* | + | 17 | nt | 52* | 42*
COc1ccc(C(=O)NCC(=O)N2CCCC(C(F)(F)F)C2)cc1OC (stereo not drawn) | nt | nt | 0 | 1 | nt | nt
